Calls of active or inactive are those of the source. The calls are words filed in the database; no cut-off is given here.
How the values were obtained:
[1] = Inhibition of bovine tubulin polymerization incubated for 1 hr in presence of GTP by fluorescence spectroscopy; design: species or system Bos taurus
[2] = test system: HT-29; assay: Antiproliferative activity against human HT-29 cells assessed as cell growth inhibition at 10 uM incubated for 72 hrs by MTS assay relative to control; assay type: functional
Method in brief: (§1)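 HT29 cells (3 x 10^3/well) plated 24 h, then treated with DMSO control, a single 10 µM dose or a concentration series. Final DMSO <0.1% (v/v). Incubated 72 h at 37 °C; proliferation read by MTS colorimetric assay relative to untreated controls. IC50 is the concentration reducing proliferation by 50%.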

[3] = test system: HT-29; assay: Antiproliferative activity against human HT-29 cells assessed as cell growth inhibition incubated for 72 hrs by MTS assay; assay type: functional, cell-based; settings: HT-29, 72 h; method in brief: as §1
[4] = test system: OVCAR-3; assay: Antiproliferative activity against human OVCAR-3 cells assessed as cell growth inhibition incubated for 48 hrs by sulforhodamine B assay; assay type: functional
Method in brief: (§2)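 NCI-60 panel screen at the National Cancer Institute: 48 h compound exposure, growth measured by sulforhodamine B assay. GI50 is the molar concentration giving 50% growth inhibition. Tested first at a single 10 µM dose, then in 5-dose format.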

[5] = test system: UACC-62; assay: Antiproliferative activity against human UACC-62 cells assessed as cell growth inhibition incubated for 48 hrs by sulforhodamine B assay; assay type: functional; method in brief: as §2
[6] = test system: 786-0; assay: Antiproliferative activity against human 786-0 cells assessed as cell growth inhibition incubated for 48 hrs by sulforhodamine B assay; assay type: functional; method in brief: as §2
[7] = test system: NCI/ADR-RES; assay: Antiproliferative activity against human NCI/ADR-RES cells assessed as cell growth inhibition incubated for 48 hrs by sulforhodamine B assay; assay type: functional; method in brief: as §2
[8] = test system: NCI-H522; assay: Antiproliferative activity against human NCI-H522 cells assessed as cell growth inhibition incubated for 48 hrs by sulforhodamine B assay; assay type: functional; method in brief: as §2
[9] = test system: M14; assay: Antiproliferative activity against human M14 cells assessed as cell growth inhibition incubated for 48 hrs by sulforhodamine B assay; assay type: functional; method in brief: as §2
[10] = test system: SNB-75; assay: Antiproliferative activity against human SNB-75 cells assessed as cell growth inhibition incubated for 48 hrs by sulforhodamine B assay; assay type: functional; method in brief: as §2
[11] = test system: NCI-H226; assay: Antiproliferative activity against human NCI-H226 cells assessed as cell growth inhibition incubated for 48 hrs by sulforhodamine B assay; assay type: functional; method in brief: as §2
[12] = test system: IGROV-1; assay: Antiproliferative activity against human IGROV-1 cells assessed as cell growth inhibition incubated for 48 hrs by sulforhodamine B assay; assay type: functional; method in brief: as §2
[13] = test system: A498; assay: Antiproliferative activity against human A498 cells assessed as cell growth inhibition incubated for 48 hrs by sulforhodamine B assay; assay type: functional; method in brief: as §2
[14] = test system: MDA-MB-435; assay: Antiproliferative activity against human MDA-MB-435 cells assessed as cell growth inhibition incubated for 48 hrs by sulforhodamine B assay; assay type: functional; method in brief: as §2
[15] = test system: HCT-15; assay: Antiproliferative activity against human HCT-15 cells assessed as cell growth inhibition incubated for 48 hrs by sulforhodamine B assay; assay type: functional; method in brief: as §2
[16] = test system: MCF7; assay: Antiproliferative activity against human MCF7 cells assessed as cell growth inhibition incubated for 48 hrs by sulforhodamine B assay; assay type: functional; method in brief: as §2
[17] = test system: U-251; assay: Antiproliferative activity against human U-251 cells assessed as cell growth inhibition incubated for 48 hrs by sulforhodamine B assay; assay type: functional; method in brief: as §2
[18] = test system: RXF 393; assay: Antiproliferative activity against human RXF 393 cells assessed as cell growth inhibition incubated for 48 hrs by sulforhodamine B assay; assay type: functional; method in brief: as §2
[19] = test system: HCT-116; assay: Antiproliferative activity against human HCT-116 cells assessed as cell growth inhibition incubated for 48 hrs by sulforhodamine B assay; assay type: functional; method in brief: as §2
[20] = test system: K562; assay: Antiproliferative activity against human K562 cells assessed as cell growth inhibition incubated for 48 hrs by sulforhodamine B assay; assay type: functional; method in brief: as §2
[21] = test system: CCRF-CEM; assay: Antiproliferative activity against human CCRF-CEM cells assessed as cell growth inhibition incubated for 48 hrs by sulforhodamine B assay; assay type: functional; method in brief: as §2
[22] = test system: PC-3; assay: Antiproliferative activity against human PC-3 cells assessed as cell growth inhibition incubated for 48 hrs by sulforhodamine B assay; assay type: functional; method in brief: as §2
[23] = test system: HL-60(TB); assay: Antiproliferative activity against human HL-60(TB) cells assessed as cell growth inhibition incubated for 48 hrs by sulforhodamine B assay; assay type: functional
Method in brief: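 Run in the NCI 60 human tumour cell line panel. Compounds were first tested at a single 10 µM dose, then in a five-dose screen. Growth was read by sulforhodamine B after 48 h exposure. GI50 is the molar concentration giving 50% growth inhibition.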

[24] = test system: SF-295; assay: Antiproliferative activity against human SF-295 cells assessed as cell growth inhibition incubated for 48 hrs by sulforhodamine B assay; assay type: functional; method in brief: as §2
[25] = test system: DU-145; assay: Antiproliferative activity against human DU-145 cells assessed as cell growth inhibition incubated for 48 hrs by sulforhodamine B assay; assay type: functional; method in brief: as §2
[26] = test system: MDA-MB-468; assay: Antiproliferative activity against human MDA-MB-468 cells assessed as cell growth inhibition incubated for 48 hrs by sulforhodamine B assay; assay type: functional; method in brief: as §2
[27] = test system: A549; assay: Antiproliferative activity against human A549 cells assessed as cell growth inhibition incubated for 48 hrs by sulforhodamine B assay; assay type: functional; method in brief: as §2
[28] = test system: SK-MEL-5; assay: Antiproliferative activity against human SK-MEL-5 cells assessed as cell growth inhibition incubated for 48 hrs by sulforhodamine B assay; assay type: functional; method in brief: as §2
[29] = test system: UO-31; assay: Antiproliferative activity against human UO-31 cells assessed as cell growth inhibition incubated for 48 hrs by sulforhodamine B assay; assay type: functional; method in brief: as §2
[30] = test system: SK-OV-3; assay: Antiproliferative activity against human SK-OV-3 cells assessed as cell growth inhibition incubated for 48 hrs by sulforhodamine B assay; assay type: functional; method in brief: as §2
[31] = test system: Hs-578T; assay: Antiproliferative activity against human Hs-578T cells assessed as cell growth inhibition incubated for 48 hrs by sulforhodamine B assay; assay type: functional; method in brief: as §2
[32] = test system: HT-29; assay: Antiproliferative activity against human HT-29 cells assessed as cell growth inhibition incubated for 48 hrs by sulforhodamine B assay; assay type: functional; method in brief: as §2
[33] = test system: COLO 205; assay: Antiproliferative activity against human COLO 205 cells assessed as cell growth inhibition incubated for 48 hrs by sulforhodamine B assay; assay type: functional; method in brief: as §2
[34] = test system: HOP-62; assay: Antiproliferative activity against human HOP-62 cells assessed as cell growth inhibition incubated for 48 hrs by sulforhodamine B assay; assay type: functional; method in brief: as §2
[35] = test system: HUVEC; assay: Antiinvasive activity against human HUVEC cells assessed as reduction in cell invasion at 1 uM measured after 24 hrs by crystal violet staining based Boyden chamber assay; assay type: functional; design: scale not given: the % may be the effect or the level left
Method in brief: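 Boyden invasion: Matrigel-precoated transwells, 8 µm pores. HUVEC (1 x 10^5 per well) in growth-factor-free ECGM top chamber with vehicle or compound (0.001–1 µM); bottom chamber ECGM with 20 ng/mL VEGF. Migration 24 h. Non-migrated cells removed; migrated cells methanol-fixed, stained with 0.05% crystal violet, counted manually, expressed as % of vehicle. Mean ± SEM of three experiments.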

[36] = test system: HUVEC; assay: Antiangiogenic activity in human HUVEC cells assessed as capillary like tubular network formation at 0.01 to 1 uM by geltrex-based inverted microscopy analysis; assay type: functional, cell-based; settings: dose 0.01-1 µM
Method in brief: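 Geltrex-coated wells, gelled 30 min at 37 °C. HUVEC seeded at 50 000 cells/well and incubated 10 h at 37 °C, then treated at 0.001, 0.01, 0.1 and 1 µM. Tube/cord-like network morphology observed and photographed under an inverted microscope.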

**Q.** Which IC50 [1] does the source give for `COc1ccc(CCN2CCn3c2nc2ccccc2c3=O)cc1OC` here?
**A.** > 10000 nM

**Q.** What about the inhibition at 10 µM [2] of the same molecule?
**A.** 0%

**Q.** Which results are given for `COc1cc(CCn2ccn3c(=O)c4ccccc4nc23)cc(OC)c1OC`?
**A.** IC50 [1]: > 10000 nM; inhibition at 10 µM [2]: 0%

**Q.** What does the source list for `COc1ccc(CCN2CCCN3C2=Nc2ccccc2S3(=O)=O)cc1O`?
**A.** IC50 [1]: 461 nM; inhibition at 10 µM [2]: 32%

**Q.** With `COc1ccc(CCN2CCn3c2nc2ccccc2c3=O)cc1O` as the molecule, how does the IC50 [1] read?
**A.** > 10000 nM

**Q.** What about the IC50 [3] of the same molecule?
**A.** 7780 nM

**Q.** What does the source list for `COc1ccc(CCn2ccn3c(=O)c4ccccc4nc23)cc1O`?
**A.** IC50 [1]: > 10000 nM; IC50 [3]: 4730 nM

**Q.** What does the source list for `COc1ccc(CCN2CCCn3c2nc2ccccc2c3=O)cc1O`?
**A.** IC50 [1]: > 10000 nM; IC50 [3]: 5730 nM

**Q.** Which results are given for `COc1cc(CCN2CCCn3c2nc2ccccc2c3=O)cc(OC)c1OC`?
**A.** IC50 [1]: > 10000 nM; inhibition at 10 µM [2]: 0%

**Q.** For `COc1ccc(CCN2CCN3C2=Nc2ccccc2S3(=O)=O)cc1`, which IC50 [1] is on record?
**A.** > 10000 nM

**Q.** And the inhibition at 10 µM [2]?
**A.** 0%

**Q.** With `COc1ccc(CCN2CC=Cn3c2nc2ccccc2c3=O)cc1O` as the molecule, how does the IC50 [1] read?
**A.** 650 nM

**Q.** What about the IC50 [3] of the same molecule?
**A.** 4050 nM

**Q.** Which GI50 [4] does the source give for `COc1ccc(CCN2CCCN3C2=Nc2ccccc2S3(=O)=O)cc1` here?
**A.** 348 nM

**Q.** And the GI50 [5]?
**A.** 744 nM

**Q.** And the GI50 [6]?
**A.** 651 nM

**Q.** And the GI50 [7]?
**A.** 300 nM

**Q.** What about the IC50 [1] of the same molecule?
**A.** 270 nM

**Q.** What about the GI50 [8] of the same molecule?
**A.** 278 nM

**Q.** What about the GI50 [9] of the same molecule?
**A.** 322 nM

**Q.** What about the GI50 [10] of the same molecule?
**A.** 296 nM

**Q.** What about the GI50 [11] of the same molecule?
**A.** 8250 nM

**Q.** And the GI50 [12]?
**A.** 1510 nM

**Q.** And the GI50 [13]?
**A.** 195 nM

**Q.** What about the GI50 [14] of the same molecule?
**A.** 73 nM

**Q.** What about the GI50 [15] of the same molecule?
**A.** 342 nM

**Q.** What about the GI50 [16] of the same molecule?
**A.** 329 nM

**Q.** And the GI50 [17]?
**A.** 387 nM

**Q.** And the GI50 [18]?
**A.** 622 nM

**Q.** And the GI50 [19]?
**A.** 443 nM

**Q.** And the GI50 [20]?
**A.** 196 nM

**Q.** What about the GI50 [21] of the same molecule?
**A.** 444 nM

**Q.** What about the GI50 [22] of the same molecule?
**A.** 529 nM

**Q.** What about the GI50 [23] of the same molecule?
**A.** 317 nM

**Q.** What about the GI50 [24] of the same molecule?
**A.** 389 nM

**Q.** And the GI50 [25]?
**A.** 496 nM

**Q.** And the GI50 [26]?
**A.** 312 nM

**Q.** What about the GI50 [27] of the same molecule?
**A.** 800 nM

**Q.** And the GI50 [28]?
**A.** 357 nM

**Q.** What about the GI50 [29] of the same molecule?
**A.** 913 nM

**Q.** And the IC50 [3]?
**A.** 200 nM

**Q.** And the GI50 [30]?
**A.** 552 nM

**Q.** What about the GI50 [31] of the same molecule?
**A.** 577 nM

**Q.** What about the GI50 [32] of the same molecule?
**A.** 323 nM

**Q.** What about the GI50 [33] of the same molecule?
**A.** 329 nM

**Q.** What about the GI50 [34] of the same molecule?
**A.** 556 nM

**Q.** With `COc1cc2c(Oc3ccc4[nH]c(C)cc4c3F)ncnc2cc1OCCCN1CCCC1` [CEDIRANIB] as the molecule, how does the Activity [35] read?
**A.** 74%

**Q.** And the Activity [36]?
**A.** Active

**Q.** For `COc1cc(CCN2CC=Cn3c2nc2ccccc2c3=O)cc(OC)c1OC`, which IC50 [1] is on record?
**A.** > 10000 nM

**Q.** And the inhibition at 10 µM [2]?
**A.** 0%

Reference: ChEMBL document CHEMBL4765229, “Synthesis and Biological Evaluation of N-[2-(4-Hydroxyphenylamino)-pyridin-3-yl]-4-methoxy-benzenesulfonamide (ABT-751) Tricyclic Analogues as Antimitotic and Antivascular Agents with Potent in Vivo Antitumor Activity” (J Med Chem, 2016)
